Assay results reported in ChEMBL document CHEMBL1132544, “Synthesis and biological evaluation of novel prodrugs of anthracyclines for selective activation by the tumor-associated protease plasmin” (1999).
Values after ≈ are worked out from the molar mass of the structure shown.

Legend:
Type in all cases: functional
NCI-H226 = assay: Cytotoxicity against H 226 tumor cell line; details: Homo sapiens, read-out: ID50 (the source's name)
Procedure, shortened: (§1)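 Seven human tumour lines, continuous exposure to (pro)drug for 5 days, antiproliferative effect read by microculture sulforhodamine B (SRB) assay. ID50 = concentration giving 50% inhibition of cell growth relative to untreated control cultures, in ng/mL.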

WiDr = assay: Cytotoxicity against WIDR tumor cell line; details: Homo sapiens, read-out: ID50 (the source's name); procedure, shortened: as §1
A498 = assay: Cytotoxicity against A 498 tumor cell line; details: Homo sapiens, read-out: ID50 (the source's name); procedure, shortened: as §1
EVSA-T = assay: Cytotoxicity against EVSA-T tumor cell line; details: Homo sapiens, read-out: ID50 (the source's name); procedure, shortened: as §1
MCF7 = assay: Cytotoxicity against MCF-7 tumor cell line; details: Homo sapiens, read-out: ID50 (the source's name); procedure, shortened: as §1
[1] = Cytotoxicity against M19 tumor cell line; details: Homo sapiens; read-out: ID50 (the source's name); procedure, shortened: as §1
IGROV-1 = assay: Cytotoxicity against IGROV tumor cell line; details: Homo sapiens, read-out: ID50 (the source's name); procedure, shortened: as §1

| SMILES | IC50 (NCI-H226) [µg/mL] | IC50 (WiDr) [µg/mL] | IC50 (A498) [µg/mL] | IC50 (EVSA-T) [µg/mL] | IC50 (MCF7) [µg/mL] | IC50 [1] [µg/mL] | IC50 (IGROV-1) [µg/mL] |
| --- | --- | --- | --- | --- | --- | --- | --- |
| COc1cccc2c1C(=O)c1c(O)c3c(c(O)c1C2=O)C[C@@](O)(C(C)=O)C[C@@H]3O[C@H]1C[C@H](N)[C@H](O)[C@H](C)O1 [DAUNORUBICIN] | 0.243 (≈ 0.461 µM) | 0.038 (≈ 0.072 µM) | 0.487 (≈ 0.923 µM) | 0.048 (≈ 0.091 µM) | 0.329 (≈ 0.624 µM) | 0.309 (≈ 0.586 µM) | 0.113 (≈ 0.214 µM) |
| COc1cccc2c1C(=O)c1c(O)c3c(c(O)c1C2=O)C[C@@](O)(C(=O)CO)C[C@@H]3OC1CC(NC(=O)OCc2ccc(NC(=O)[C@H](CCCCN)NC(=O)[C@H](Cc3ccccc3)NC(=O)[C@@H](C)N)cc2)C(O)C(C)O1.Cl.Cl (stereo partly drawn) | 0.896 | 0.413 | 0.473 | 0.141 | 0.176 | 0.437 | 0.59 |
| COc1cccc2c1C(=O)c1c(O)c3c(c(O)c1C2=O)C[C@@](O)(C(C)=O)C[C@@H]3OC1CC(NC(=O)OCc2ccc(NC(=O)[C@H](CCCCN)NC(=O)[C@H](Cc3ccccc3)NC(=O)[C@@H](C)N)cc2)C(O)C(C)O1.Cl.Cl (stereo partly drawn) | 1.7 | 2.15 | 1.16 | 1.2 | 1.21 | 1.58 | 0.225 |
| COc1cccc2c1C(=O)c1c(O)c3c(c(O)c1C2=O)C[C@@](O)(C(=O)CO)C[C@@H]3O[C@H]1C[C@H](N)[C@H](O)[C@H](C)O1 [DOXORUBICIN] | 0.199 (≈ 0.366 µM) | 0.011 (≈ 0.0202 µM) | 0.09 (≈ 0.166 µM) | 0.008 (≈ 0.0147 µM) | 0.01 (≈ 0.0184 µM) | 0.016 (≈ 0.0294 µM) | 0.06 (≈ 0.11 µM) |
